Shown is part of a subset that was picked to be rich in hits.
B2AR ag: human beta-2 adrenergic receptor agonism by FAP; P07550; response, % (test concentration not listed); AID 504454; Am2.2-beta2AR cells, FAP receptor internalization, flow cytometry; 340,000 compounds, 0.43% hits;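 active means response above a set limit, near 3 SD of response in nonfluorescent compounds, cut at about 42% in these data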
Target sequence (P07550 whole entry, looked up): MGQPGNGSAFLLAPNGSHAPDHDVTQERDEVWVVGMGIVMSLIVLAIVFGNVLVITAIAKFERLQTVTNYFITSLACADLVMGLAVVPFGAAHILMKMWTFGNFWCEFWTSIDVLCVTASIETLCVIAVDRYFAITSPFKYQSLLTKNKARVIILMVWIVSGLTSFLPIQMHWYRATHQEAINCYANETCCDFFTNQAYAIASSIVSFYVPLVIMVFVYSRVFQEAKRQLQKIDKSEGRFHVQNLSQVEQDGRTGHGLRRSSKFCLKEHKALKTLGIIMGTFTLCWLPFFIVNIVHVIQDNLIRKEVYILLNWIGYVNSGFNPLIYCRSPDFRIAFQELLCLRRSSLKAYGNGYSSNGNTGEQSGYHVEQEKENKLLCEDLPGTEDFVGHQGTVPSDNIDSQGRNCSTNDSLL
CHOP inh: CHOP inhibition in unfolded protein response. CHO-K1 CHOP-promoter luciferase, tunicamycin-induced, 15-18 h. inhibition, % at 10 µM. 220,000 compounds, 3.8% hits. AID 2732;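 active means compounds that reduced the stress-induced luciferase reporter signal by more than about 70% of percent inhibition, limit read from the data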;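 further: 0% = tunicamycin plus vehicle and 100% = wells without tunicamycin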
VLA-4 inh: inhibition in a human VLA-4 binding assay | P13612 | VLA-4 expressing cells, ligand binding flow cytometry | inhibition, % (about 7 µM as worked out from the volumes in the protocol) | 330,000 compounds, 0.2% hits | AID 2557; in the data active means inhibition above about 50%
UPR CHOP act: apoptotic UPR (CHOP) activation; CHO-CHOP luciferase reporter, luminescence; percent of tunicamycin response over DMSO baseline; activation, % at 10 µM; 330,000 compounds, 0.34% hits;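 active means at 10 µM dose, activation of 40% or more, normalized to positive control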;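 further: 100% = tunicamycin at 10 µg/mL and 0% = DMSO alone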
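Evaluation: % reporter activation, DMSO baseline versus tunicamycin full activation; System: CHO-CHOP luciferase reporter cell line; Input: 500 cells/well; Incubation: 6 h compound treatment, 37 °C; Measured by: Steady-Glo luciferase luminescence; Dosing: one dose, 10 µM in 0.5% DMSO; Buffer or medium: F12 medium, 10% FBS; Benchmarks: positive tunicamycin 10 µg/mL, negative DMSO alone.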
UPR XBP1 act: activators of adaptive arm of unfolded protein response (XBP1). CHO-XBP1 luciferase reporter, IRE1-XBP1 UPR activation, luminescence; percent of tunicamycin response, DMSO as zero. activation, % at 20 µM. 330,000 compounds, 0.33% hits;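 active means versus positive control, 20 µM dose yields 30% or more activation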;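 further: 100% = tunicamycin at 10 µg/mL and 0% = DMSO only wells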
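assay system = CHO-XBP1 luciferase reporter cells | amount = 1000 cells/well | buffer or medium = F12 plus 10% FBS | compound dosing = single point, 20 µM final compound, 1% DMSO | incubation = 16-18 h cell attachment at 37 °C, then 6 h compound exposure | detection = Steady-Glo luminescence read | controls = tunicamycin 10 µg/mL and vehicle-only wells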
VLA-4 mod pick: human VLA-4 allosteric modulation in cherry picked compounds; inhibition, % at 6.7 µM; 1,300 compounds, 2% hits; U937 cells, HUTS-21 LIBS mAb binding, flow cytometry; LDV ligand present at threefold Kd; shares compounds with VLA-4 inh; in the data active means inhibition above about 40%;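 further: 0% = ligand without compound and 100% = no ligand background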
Starred values were filed as active, the others as inactive; · = not tested or not shown.

SMILES	B2AR ag	CHOP inh	VLA-4 inh	UPR CHOP act	UPR XBP1 act	VLA-4 mod pick
O=C(NCCS(=O)(=O)N1CCN(c2ccc(F)cc2)CC1)c1ccco1	-4	·	20	2	-2	·
CCN(CC)C(=O)COc1ccc(-c2nnc(N3CCCCC3)c3ccccc23)cc1	-4	21	17	2	0	·
CCOC(=O)C1CCCN(C2CC(=O)N(c3cccc(C(F)(F)F)c3)C2=O)C1 (stereo unspecified)	10	-8	-11	1	1	0
CCCCn1c(NC(=O)c2ccccc2Cl)c(C#N)c2nc3ccccc3nc21	3	42	-21	3	14	·
Cc1cc2c(cc1C)C(c1ccccc1OC(C)C)CC(=O)N2 (stereo unspecified)	12	·	3	1	-4	-5
COc1ccc(N(CC(=O)Nc2cccc(OC)c2)S(=O)(=O)c2c(C)nn(C)c2C)cc1	5	40	0	0	-3	6
C#CC1CN(Cc2ccccc2)CC(C#C)N1C (stereo unspecified)	-6	14	62*	1	0	3
Cc1noc(C)c1COc1ccc(C(=O)NCCc2ccc(F)cc2)cc1	4	·	50*	0	2	12
CC1Cc2ccccc2N1c1ncnc(N)c1[N+](=O)[O-] (stereo unspecified)	7	72*	53*	-4	-6	16
NC(=O)[C@@H]1CC2(CC(c3cccc(NC(=O)[C@H]4CCC(=O)N4)c3)=NO2)CN1C(=O)c1ccc(Cl)cc1 (stereo partly specified)	-2	-6	-4	0	1	·
O=C1N(Cc2ccccc2F)c2ccccc2C12OCCCO2	4	-6	-2	2	1	·
Cc1ccc(CNC(=O)C2CCCCN2S(=O)(=O)c2ccccc2)cc1 (stereo unspecified)	-1	·	55*	1	-5	16
CCOc1ccc(NC(=O)C2CCN(S(=O)(=O)c3ccc4c(c3)C(C)(C)C(=O)N4C)CC2)cc1	3	·	-2	-4	-2	1
CCCCCCCCOC(=O)c1ccc(N)cc1	7	76*	50*	2	-2	7
CC(C)Oc1ccccc1C1CC(=O)Nc2cc3c(cc21)OCO3 (stereo unspecified)	25	·	57*	-2	7	42*
O=C(OCC(=O)N1CCCC1)c1cnc(Cl)c(Cl)c1	-12	·	-1	2	-3	·
COc1ccc(C(=O)N(CCc2ccccc2)Cc2ccccc2)c(OC)n1	2	·	42	-1	0	3
O=C(Nc1ccc(Cl)cc1)OCc1cncs1	0	-21	1	4	4	-10
O=C(Nc1ccncc1)Nc1ccccn1	-5	-1	11	-1	5	·
COc1ccc2[nH]c(C(=O)N3CCC(CO)(Cc4cccc(C(F)(F)F)c4)CC3)c(C)c2c1	-8	·	-1	1	-3	·
O=C1Cc2cc(S(=O)(=O)NCc3ccc(F)cc3)ccc2N1	8	·	-2	-1	-3	0
COc1ccc(S(=O)(=O)N2CCOCC2)cc1NC(=O)COC(=O)C1COc2ccccc2O1 (stereo unspecified)	10	2	42	-1	-2	0
CCOC(=O)c1c(C)[nH]c(C(=O)COC(=O)c2ccco2)c1C	7	·	4	4	3	6
Cc1ccccc1N1CCN(C(=O)c2ccccc2NC(=O)C2CC=CCC2C(=O)O)CC1 (stereo unspecified)	2	28	12	2	5	·
Cc1c(C(=O)NCc2ccccc2CN2CCCC2)oc2ccc(F)cc12	3	·	6	0	-4	·
SMILES	B2AR ag	CHOP inh	VLA-4 inh	UPR CHOP act	UPR XBP1 act	VLA-4 mod pick
Cc1cccc(NC(=O)c2cc(-c3cc(C)ccc3O)n[nH]2)c1	-2	·	-5	6	6	·
COc1cc(C(=O)Nc2nnc(C)s2)c([N+](=O)[O-])cc1OC	5	-4	3	1	-3	·
CCn1c(SCC(=O)NCc2ccccc2)nnc1-c1cccnc1	0	1	16	0	-3	·
CCCC(=O)OC1CCS(=O)(=O)c2sccc21 (stereo unspecified)	-1	-13	0	-1	0	·
CCOC(=O)c1c(C)[nH]c(C(=O)COC(=O)c2ccncc2)c1C	-6	15	4	1	1	-5
COc1ccc(C(=O)NC(C)c2nnc(SCC(=O)Nc3nc(C)cs3)n2C)cc1 (stereo unspecified)	-3	-17	2	1	-1	0
CCC(CC)NC(=O)Nc1ccc(F)c(Cl)c1	-3	12	64*	1	-2	7
O=C(COc1ccccc1)Nc1cccc2nsnc12	-4	76*	1	0	0	·
Cc1cccc(C)c1NC(=O)CNC(=O)CCNC(=O)c1ccco1	-1	·	-8	1	-2	·
COc1ccc(C)cc1NC(=O)Cn1c(=O)oc2ccccc21	-1	·	44	2	-1	-20
COc1ccc(C(=O)N2CCC(C(=O)Nc3ccccc3OC)CC2)cc1	-7	26	57*	-1	3	-2
Cc1[nH]n(-c2ccccc2)c(=O)c1C(C[N+](=O)[O-])c1ccccc1Cl (stereo unspecified)	6	-8	9	2	-2	·
CN(Cc1ccccc1)C(=O)CN(C)S(=O)(=O)c1ccc(F)cc1	-8	·	10	3	-1	0
COC(=O)c1ccc(-n2c(C)cc(C(=O)CSc3ccc(NC(C)=O)cc3)c2C)cc1	0	39	40	3	-2	-4
O=C(c1ccccc1)N(c1ccccc1)c1nccc2ccccc12	10	·	·	·	·	·
C=CCN(CC=C)C(=S)NC(=O)c1ccc(OC)cc1	7	-24	52*	0	0	3
CCc1ccc([C@H]2C(C(=O)O)=C[C@@H](C(C)(C)C)N2S(=O)(=O)c2ccc(C)cc2)cc1	12	·	26	1	3	1
CCn1cc(C(=O)O)c(=O)c2cc3c(cc21)OCO3	·	-7	8	1	-5	·
COc1ccc2c(c1)N(C)/C(=C1/SC(=NCc3ccccc3)N(c3ccccc3)C1=O)S2	-10	33	90*	0	9	5
